{
  "source": "ChEMBL document CHEMBL4052792",
  "about": "“3-Hydroxykynurenine, a Tryptophan Metabolite Generated during the Infection, Is Active Against Trypanosoma cruzi” (ACS Med Chem Lett, 2017)",
  "key": {"[1]": {"test": "Induction of apoptosis in BALB/C mouse BMDM assessed as cells with hypodiploid DNA content at 4000 uM after 24 hrs by FITC/propidium iodide staining based flow cytometric analysis (reference value: 29.9%)", "assay_type": "functional"}, "Trypanosoma cruzi [2]": {"test_system": "Trypanosoma cruzi", "test": "(§1) Trypanocidal activity against Trypanosoma cruzi Tulahuen amastigotes infected in BALB/C mouse bone marrow derived macrophages assessed as parasite infected macrophages at 0.2 uM treated for 24 hrs followed by compound washout measured after 48 hrs by immunofluorescence assay (reference value: 26.84 +/- 7.81%)", "assay_type": "functional"}, "Trypanosoma cruzi [3]": {"test_system": "Trypanosoma cruzi", "test": "Trypanostatic activity against Trypanosoma cruzi Tulahuen amastigotes infected in BALB/C mouse bone marrow derived macrophages assessed as formation of low electrodense structures in parasite cytoplasm at 20 uM after 24 hrs by transmission electron microscopic analysis", "assay_type": "functional", "how_it_was_run": "(§2)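 Bone marrow-derived macrophages were infected for 24 h, then exposed to 20 μM for 24 h or left untreated. Intracellular amastigote ultrastructure was examined by transmission electron microscopy, covering mitochondrion, nucleus, kinetoplast, flagellum, flagellar pocket, subpellicular microtubules and cytoplasmic structures.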"}, "Trypanosoma cruzi [4]": {"test_system": "Trypanosoma cruzi", "test": "Trypanocidal activity against Trypanosoma cruzi Tulahuen amastigotes infected in BALB/C mouse bone marrow derived macrophages assessed as endocytic index at 800 uM treated for 24 hrs followed by compound washout measured after 48 hrs by immunofluorescence assay (reference value: 213.66 +/- 58.79)", "assay_type": "functional"}, "Trypanosoma cruzi [5]": {"test_system": "Trypanosoma cruzi", "test": "Induction of mitochondrial membrane depolarization in Trypanosoma cruzi Tulahuen trypomastigotes at 2000 uM after 24 hrs by Rh123/propidium iodide staining-based flow cytometric analysis (reference value: 3.25 +/- 1.66%)", "assay_type": "functional", "how_it_was_run": "(§3)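 Trypomastigotes were treated with 3-HK for 24 h at 37 °C, then incubated with PI plus Rh123. Rh123 fluorescence was read by flow cytometry in PI-negative (live) parasites. The depolarized fraction was taken as the low-fluorescence M2 population. Index of variation = (treated median − control median)/control median. Three experiments were run.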"}, "[6]": {"test": "Induction of apoptosis in BALB/C mouse BMDM assessed as cells with hypodiploid DNA content at 1200 uM after 24 hrs by FITC/propidium iodide staining based flow cytometric analysis (reference value: 29.9%)", "assay_type": "functional"}, "Candida albicans": {"test_system": "Candida albicans", "test": "Antimicrobial activity against Candida albicans ATCC10231 after 10 to 20 hrs", "assay_type": "functional"}, "Trypanosoma cruzi [7]": {"test_system": "Trypanosoma cruzi", "test": "Trypanocidal activity against Trypanosoma cruzi Tulahuen amastigotes infected in BALB/C mouse bone marrow derived macrophages assessed as endocytic index at 1500 uM treated for 24 hrs followed by compound washout measured after 48 hrs by immunofluorescence assay (reference value: 213.66 +/- 58.79)", "assay_type": "functional"}, "Trypanosoma cruzi [8]": {"test_system": "Trypanosoma cruzi", "test": "Trypanocidal activity against Trypanosoma cruzi Tulahuen trypomastigotes assessed as reduction in parasites after 72 hrs by trypan blue assay", "assay_type": "functional", "how_it_was_run": "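Bloodstream trypomastigotes were incubated at 37 °C in culture medium alone or with increasing doses for 24, 48 and 72 h. Parasite death was scored as percentage by trypan blue exclusion. Results are means ± SD of three independent experiments.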"}, "Trypanosoma cruzi [9]": {"test_system": "Trypanosoma cruzi", "test": "Ratio of IC50 for Trypanosoma cruzi Tulahuen trypomastigotes infected in BALB/C mouse bone marrow derived macrophages to IC50 for Trypanosoma cruzi Tulahuen amastigotes infected in BALB/C mouse bone marrow derived macrophages", "assay_type": "functional"}, "Trypanosoma cruzi [10]": {"test_system": "Trypanosoma cruzi", "test": "as §1, with “1800” for “0.2”", "assay_type": "functional"}, "Trypanosoma cruzi [11]": {"test_system": "Trypanosoma cruzi", "test": "Trypanocidal activity against Trypanosoma cruzi Tulahuen amastigotes infected in BALB/C mouse bone marrow derived macrophages assessed as endocytic index at 400 uM treated for 24 hrs followed by compound washout measured after 48 hrs by immunofluorescence assay (reference value: 213.66 +/- 58.79)", "assay_type": "functional"}, "Trypanosoma cruzi [12]": {"test_system": "Trypanosoma cruzi", "test": "Induction of mitochondrial membrane potential reduction in Trypanosoma cruzi Tulahuen trypomastigotes up to 4000 uM after 24 hrs by Rh123/propidium iodide staining-based flow cytometric analysis (reference value: 3.25 +/- 1.66%)", "assay_type": "functional", "design": "scale not given: the % may be the effect or the level left", "how_it_was_run": "as §3"}, "Trypanosoma cruzi [13]": {"test_system": "Trypanosoma cruzi", "test": "Trypanocidal activity against Trypanosoma cruzi Tulahuen amastigotes infected in BALB/C mouse bone marrow derived macrophages assessed as endocytic index at 0.2 uM treated for 24 hrs followed by compound washout measured after 48 hrs by immunofluorescence assay (reference value: 213.66 +/- 58.79)", "assay_type": "functional"}, "Trypanosoma cruzi [14]": {"test_system": "Trypanosoma cruzi", "test": "Trypanocidal activity against Trypanosoma cruzi Tulahuen amastigotes infected in BALB/C mouse bone marrow derived macrophages assessed as endocytic index at 1800 uM treated for 24 hrs followed by compound washout measured after 48 hrs by immunofluorescence assay (reference value: 213.66 +/- 58.79)", "assay_type": "functional"}, "[15]": {"test": "Induction of apoptosis in BALB/C mouse BMDM assessed as cells with hypodiploid DNA content at 20 uM after 24 hrs by FITC/propidium iodide staining based flow cytometric analysis (reference value: 29.9%)", "assay_type": "functional"}, "Trypanosoma cruzi [16]": {"test_system": "Trypanosoma cruzi", "test": "as §1, with “2000” for “0.2”", "assay_type": "functional"}, "Trypanosoma cruzi [17]": {"test_system": "Trypanosoma cruzi", "test": "Induction of mitochondrial membrane potential in Trypanosoma cruzi Tulahuen trypomastigotes at 10 mM after 24 hrs by Rh123/PI staining-based flow cytometric analysis (reference value: 3.25 +/- 1.66%)", "assay_type": "functional", "how_it_was_run": "as §3"}, "[18]": {"test": "Induction of apoptosis in BALB/C mouse BMDM assessed as cells with hypodiploid DNA content at 200 uM after 24 hrs by FITC/propidium iodide staining based flow cytometric analysis (reference value: 29.9%)", "assay_type": "functional"}, "J774": {"test_system": "J774", "test": "Cytotoxicity against mouse J774 assessed as reduction in cell viability at 0.2 to 2000 uM after 24 hrs by trypan blue exclusion assay", "assay_type": "cell-based", "details": "j774, 24 h", "how_it_was_run": "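Mammalian cells (human PBMC, Swan 71, Jurkat; bone marrow-derived macrophages; J774) were exposed to 3-HK at 0.2 to 2000 μM for 24 h. Viability was then scored by trypan blue exclusion.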"}, "[19]": {"test": "Induction of apoptosis in BALB/C mouse BMDM assessed as cells with hypodiploid DNA content at 2000 uM after 24 hrs by FITC/propidium iodide staining based flow cytometric analysis (reference value: 29.9%)", "assay_type": "functional"}, "Trypanosoma cruzi [20]": {"test_system": "Trypanosoma cruzi", "test": "Trypanocidal activity against Trypanosoma cruzi Tulahuen trypomastigotes infected in BALB/C mouse bone marrow derived macrophages assessed as induction of cell lysis at trypomastigote stage after 24 hrs"}, "Trypanosoma cruzi [21]": {"test_system": "Trypanosoma cruzi", "test": "Trypanocidal activity against Trypanosoma cruzi Tulahuen trypomastigotes infected in mouse whole blood assessed as increase in parasite death at 0.2 uM by trypan blue assay", "assay_type": "functional", "details": "TDE = time-dependent effect"}, "Trypanosoma cruzi [22]": {"test_system": "Trypanosoma cruzi", "test": "Trypanocidal activity against Trypanosoma cruzi Tulahuen amastigotes infected in BALB/C mouse bone marrow derived macrophages assessed as decrease in intracellular parasite growth after 72 hrs by immunofluorescence assay", "assay_type": "functional, cell-based", "how_it_was_run": "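Macrophages were infected with trypomastigotes and treated with 3-HK for 24 h. Immunofluorescence counts were made at 72 h post-infection. Intracellular parasites per 200 cells were expressed relative to medium-treated cultures, and infected cells were counted among 200 macrophages. Data are means ± SD of four independent experiments.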"}, "Trypanosoma cruzi [23]": {"test_system": "Trypanosoma cruzi", "test": "Trypanocidal activity against Trypanosoma cruzi Tulahuen amastigotes infected in BALB/C mouse bone marrow derived macrophages assessed as endocytic index at 2000 uM treated for 24 hrs followed by compound washout measured after 48 hrs by immunofluorescence assay (reference value: 213.66 +/- 58.79)", "assay_type": "functional"}, "Trypanosoma cruzi [24]": {"test_system": "Trypanosoma cruzi", "test": "Trypanostatic activity against Trypanosoma cruzi Tulahuen amastigotes infected in BALB/C mouse bone marrow derived macrophages assessed as effect on flagellum structure at 20 uM after 24 hrs by transmission electron microscopic analysis", "assay_type": "functional", "how_it_was_run": "as §2"}},
  "note": "Activity calls are given as the source filed them. The calls are words filed in the database; no cut-off is given here.",
  "data": [
    {"smiles": "Nc1c(O)cccc1C(=O)C[C@H](N)C(=O)O", "values": [
      {"measurement": "Activity", "setting": "[1]", "value": 30.9, "unit": "%"},
      {"measurement": "Activity", "setting": "Trypanosoma cruzi [2]", "value": 10.85, "unit": "%"},
      {"measurement": "Activity", "setting": "Trypanosoma cruzi [3]", "value": "Active"},
      {"measurement": "Activity", "setting": "Trypanosoma cruzi [4]", "value": 99.39},
      {"measurement": "Activity", "setting": "Trypanosoma cruzi [5]", "value": 12.1, "unit": "%"},
      {"measurement": "Activity", "setting": "[6]", "value": 26.3, "unit": "%"},
      {"measurement": "IC50", "setting": "Candida albicans", "value": "30 to 137", "unit": "µM"},
      {"measurement": "Activity", "setting": "Trypanosoma cruzi [7]", "value": 124.36},
      {"measurement": "IC50", "setting": "Trypanosoma cruzi [8]", "value": "20 to 200", "unit": "µM"},
      {"measurement": "Ratio IC50", "setting": "Trypanosoma cruzi [9]", "value": 6000},
      {"measurement": "Activity", "setting": "Trypanosoma cruzi [10]", "value": 14.32, "unit": "%"},
      {"measurement": "Activity", "setting": "Trypanosoma cruzi [11]", "value": 89.81},
      {"measurement": "Activity", "setting": "Trypanosoma cruzi [12]", "value": "8 - 12%"},
      {"measurement": "Activity", "setting": "Trypanosoma cruzi [13]", "value": 67.61},
      {"measurement": "Activity", "setting": "Trypanosoma cruzi [14]", "value": 110.69},
      {"measurement": "Activity", "setting": "[15]", "value": 25.9, "unit": "%"},
      {"measurement": "Activity", "setting": "Trypanosoma cruzi [16]", "value": 16.31, "unit": "%"},
      {"measurement": "Activity", "setting": "Trypanosoma cruzi [17]", "value": 40, "unit": "%"},
      {"measurement": "Activity", "setting": "[18]", "value": 35.4, "unit": "%"},
      {"measurement": "Activity", "setting": "J774", "value": "Non-Toxic"},
      {"measurement": "Activity", "setting": "[19]", "value": 26.4, "unit": "%"},
      {"measurement": "IC50", "setting": "Trypanosoma cruzi [20]", "value": 1200, "unit": "µM"},
      {"measurement": "Activity", "setting": "Trypanosoma cruzi [21]", "value": "Tde"},
      {"measurement": "Activity", "setting": "Trypanosoma cruzi [22]", "value": "Dose-dependent effect"},
      {"measurement": "Activity", "setting": "Trypanosoma cruzi [23]", "value": 104.34},
      {"measurement": "Activity", "setting": "Trypanosoma cruzi [24]", "value": "inactive"}
    ]}
  ]
}
